Bioassay records deposited in PubChem by Sanford-Burnham Center for Chemical Genomics.
Apaf-1 act: human Apaf-1 activation | O14727 | Apaf-1 apoptosome caspase-3 activation, DEVD-Rh110 fluorescence; hits give low values | activity change, negative = activation, % at 20 µM | 330,000 compounds, 0.31% hits | AID 489031;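 active = activity change at or below -40% at 20 µM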
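Material: biochemical Apaf-1 apoptosome reconstitution; Medium: 20 mM HEPES buffer, pH 7.5, containing CHAPS and BSA; Reagent: dATP, cytochrome c, and (Z-DEVD)2-Rh110 caspase-3 substrate; Times: 30 min preincubation, 50 min reaction, room temperature; Signal: Rh110 fluorescence, excitation 480 nm, emission 540 nm; Measure: Caspase-3 activity via Apaf-1.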
* = called active by the depositor. Only a sample is shown.

SMILES | Apaf-1 act
COc1cccc2cc(C(=O)NCc3ccc(Cl)cc3)c(=N)oc12 | 42
C#CCOCCOCCOCCNc1nc(N2CCN(C(=O)CCCCCCCCCCNC(=O)[C@@H](CCC(=O)O)n3cc(CCCCCN)nn3)CC2)nc(N2CCN(C(=O)CCCCCCCCCCNC(=O)[C@H](CO)n3cc(CCCCCN)nn3)CC2)n1 | 54
Cc1noc(C)c1S(=O)(=O)N1CCN(C(c2ccccc2)c2ccc(Cl)cc2)CC1 (centres undefined) | -108*
O=C1NC(Cc2ccc(O)cc2)c2nc3ccc(Cl)cc3c(=O)n2-c2ccc(Cl)cc21 (centres undefined) | -42*
O=C1C(=O)c2ccccc2C(O)=C1CCCCl | 83
Cc1coc2c1C(=O)C(=O)c1c-2ccc2c(C)cccc12 | 96
CC/C(=N/Nc1ccccc1C)c1cnnc(SC)n1 | 41
Cc1c(C(=O)N(C)CCOc2ccccc2)oc2c(Cl)cccc12 | 45
COc1ccc(CN(C)C(C)C(=O)Nc2ccc(S(=O)(=O)N3CCCC3)cc2)c(OC)c1OC (centres undefined) | -83*
O=c1[nH]nc(-c2ccc(OCc3ccc(Cl)cc3Cl)cc2)o1 | -54*
Nc1cc(N)c(OCC(F)(F)F)cc1OCC(F)(F)F | 84
O=C(NC1=C(Nc2ccc(F)cc2)C(=O)c2ccccc2C1=O)c1ccc(Cl)cc1 | 70
COc1ccc(CCN2C(=O)c3[nH]nc(-c4ccccc4O)c3C2c2cccc(Cl)c2)cc1 (centres undefined) | 41
CCOC(=O)N1CCN(C2=C(NS(=O)(=O)c3ccccc3)C(=O)c3ccccc3C2=O)CC1 | 48
COC(C[C@H]1O[C@@H]1C(=O)[C@H](C)OCc1ccccc1)OC | 48
NS(=O)(=O)c1ccc(CCNC(=O)CCS(=O)(=O)c2ccc(Br)cc2)cc1 | -214*
Cc1ccc(/C=C/c2onc(C)c2S(=O)(=O)N2CCC(C(=O)N3CCN(C)CC3)CC2)cc1 | 45
CCCCCc1cc(=O)oc2c(C(CCN3CCCC(C)C3)c3cc(OC)c(OC)c(OC)c3)c(OC)cc(OC)c12 (centres undefined) | 60
O=c1cc(-c2cccc([N+](=O)[O-])c2)[nH][nH]1 | 68
COc1ccc2c(c1)c(/C=N/Nc1nc3ccccc3[nH]1)c(C)n2C | 43
S=C(Nc1ccc2nsnc2c1)N1CCCCCC1 | 93
Cc1ccc(C(=O)c2c(C)oc3c2C(=O)C(=O)c2ccccc2-3)cc1 | 88
FC(F)(F)c1cc(CCN2CCNC[C@@H]2CC2CCCCC2)cc(C(F)(F)F)c1 | 79
CCCCc1c(C)c(C#N)c2[nH]c3ccccc3n2c1=O | 45
COc1ccc(CCNC(=O)c2ccc3nc(-c4ccco4)c(-c4ccco4)nc3c2)cc1OC | 56
SMILES | Apaf-1 act
COc1ccc2ccccc2c1C1CC(=O)N2CN(C)CSC2=C1C#N (centres undefined) | 71
CC(C(=O)O)N1C(=O)/C(=C/C=C/c2ccco2)SC1=S (centres undefined) | 47
CCOc1cc(/C=C(\C#N)C(=O)Nc2cccc(C(=O)O)c2)ccc1OCc1ccc(Br)cc1 | -119*
CN(Cc1ccccn1)C(=O)c1ccc2nc(Cc3cccc(Cl)c3)oc2c1 | -116*
O=[N+]([O-])c1ccc(-c2ccc(C=Nc3cccc4ccccc34)o2)cc1 | 46
FC(F)(F)C1=Nc2cccc3cccc(c23)N1 | 66
CC1(C)Cc2ccccc2C2=NNC(=O)C2=N1 | 62
COc1cc(OC)c(NC2=CC(=O)C(=O)c3ccccc32)cc1Cl | 92
Cc1nc(Nc2cnc(/C=C/c3cc(C(=O)Nc4cccc(C(F)(F)F)c4)ccc3C)cn2)cc(N2CCNCC2)n1 | 75
C(=Nc1cccc2c(N=Cc3ccco3)cccc12)c1ccco1 | 92
COc1ccc(CC(=O)Nc2ccc(-c3nc4cc(C)ccc4o3)c(O)c2)cc1OC | 42
ONc1cccnc1-n1nc(C(F)(F)F)cc1C(F)(F)F | 47
CCOC(=O)C1=C(CN2CCN(c3ccc(F)cc3)CC2)NC(=O)NC1c1cccs1 (centres undefined) | 41
COc1ccccc1-c1oc2ccccc2c1C#CC1(N)CCCCC1 | 68
Cc1cccnc1NC(=O)c1ccc(OCC2CCCO2)cc1 (centres undefined) | 54
CCCCN1CC[C@H]2C=CC[C@@H](C(=O)N3CCOCC3)[C@H]2C1=O | -437*
O=C1NC(=O)[C@@H]2C3c4ccccc4C=CN3[C@H](C(=O)c3cccs3)[C@H]12 (some centres undefined) | 47
COc1ccccc1Oc1c(C)oc2c(CN3CCN(C)CC3)c(O)ccc2c1=O | -595*
S=C(Nc1ccc(Cl)cc1)Nc1cccc2cnccc12 | 83
Cc1cccc(NC(=O)c2sc3nc4c(c(-c5cccs5)c3c2N)CN(C)CC4)c1 | 50
CCOC(=O)c1c(NC(=O)N/N=C/c2ccc(O)c(OC)c2)sc(C(C)=O)c1C | -63*
Nc1ccc2nn(-c3cccc4ccccc34)nc2c1 | 96
O=C(Nc1ccncc1)c1cc(-c2cccc(Br)c2)nc2ccccc12 | 47
CC(=O)N(C)c1ccc(N=Cc2cc3c(cc2[N+](=O)[O-])OCO3)cc1 | 65
CC(=O)Nc1ccc(S(=O)(=O)NC2(C(F)(F)F)NC(=O)N(c3ccc(Cl)cc3)C2=O)cc1 (centres undefined) | -58*
SMILES | Apaf-1 act
COc1ccc(NC(=O)CN(C)C(=O)C2CSC3(C)CCC(=O)N23)cc1 (centres undefined) | 43
CCC(COC(=O)c1ccccc1)Oc1cc(NCc2ccccc2)c2ncn(C(C)C)c2c1 (centres undefined) | 69
Cc1c(C#N)c(=O)oc2ccc3ccccc3c12 | -97*
CC(=O)[C@H]1CC[C@H]2[C@@H]3CCC4=CC(=O)CC[C@]4(C)[C@H]3CC[C@]12C | 19
O=C1c2ccccc2[C@@H]2C[C@@H](O)[C@H](Nc3cccc4ccccc34)CCN12 | 53
O=C(O)CC1S/C(=N/N=C/c2ccc(-c3ccccc3[N+](=O)[O-])o2)NC1=O (centres undefined) | 73
CC1(c2ccc(OC(F)F)cc2)NC(=O)N(CC(=O)Nc2ccc(N3CCCCC3)cc2)C1=O (centres undefined) | 53
CCCCC(=O)NC(c1ccc(C(C)C)cc1)c1ccc2cccnc2c1O (centres undefined) | -463*
O=C1OC(Nc2ccc3ncccc3c2)c2ccccc21 (centres undefined) | 82
C#CCOCCOCCOCCNc1nc(N2CCN(C(=O)[C@H](Cc3cc4ccccc4[nH]3)n3cc([C@@H](N)CC(C)C)nn3)CC2)nc(N2CCN(C(=O)[C@H](Cc3cc4ccccc4[nH]3)n3cc([C@@H](N)CC(C)C)nn3)CC2)n1 | 71
CCN(CC)c1ccc(/C=C/c2nc3ccccc3s2)cc1 | -305*
CCCCc1ccc(Nc2nc(CCC)cc(=O)[nH]2)cc1 | 40
Cc1nnc(N=c2ssnc2Cl)o1 | 50
CCCCCCc1cc2cc(-c3nnc(-c4cc(OC)c(OC)c(OC)c4)o3)c(=O)oc2cc1O | 63
